This is a sample that favours compounds with a hit; in the whole collection about 1.4% have one here.
Fh CTSL1 inh: cathepsin L1 inhibition, PFM18AAP counter-screen. recombinant F. hepatica cathepsin L1, Z-Leu-Arg-MCA fluorescence. inhibition, % at 5.96 µM. 300,000 compounds, 0.49% hits;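 active = inhibition above the mean of all tested compounds plus 3 SD, set per screening campaign, cut at about 17% in these data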;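 also: 0% = plate median of test compound wells and 100% = 1 µM Z-Phe-Ala-diazomethylketone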
EBNA-1 inh: blocks EBNA-1 binding to DNA | inhibition, % at 14.8 µM | AID 1950 | EBNA-1 DNA binding, fluorescence polarization | 300,000 compounds, 0.34% hits; in the data active = inhibition above about 28%
HCV NS3 hel inh: blocks Hepatitis C virus NS3 helicase unwinding. NS3 helicase DNA unwinding, Cy5 molecular beacon fluorescence. inhibition, % at 10.9 µM. 290,000 compounds, 0.56% hits;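 active = inhibition above the mean of all tested compounds plus 3 SD, set per campaign, cut at about 35% in these data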;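 also: 0% = DMSO wells and 100% = thioflavine S control wells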
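assay system = NS3 helicase fragment of HCV | buffer or medium = MOPS pH 6.5, MgCl2, DTT, Tween20, BSA | timing = 60 min unwinding reaction at 25 °C after ATP addition | signal = Cy5 beacon fluorescence read at start and 1 h | read-out basis = % inhibition of unwinding | control set = low DMSO, high thioflavine S at 110 µM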
ZTA counter: counter-screen for EBNA-1 inhibitors: inhibitors of Epstein-Barr virus ZTA; P03206; ZTA-DNA binding, fluorescence polarization; inhibition, % at 11 µM; 320,000 compounds, 0.15% hits; AID 2234; in the data active = inhibition above about 33%
Target sequence (P03206 whole entry, looked up): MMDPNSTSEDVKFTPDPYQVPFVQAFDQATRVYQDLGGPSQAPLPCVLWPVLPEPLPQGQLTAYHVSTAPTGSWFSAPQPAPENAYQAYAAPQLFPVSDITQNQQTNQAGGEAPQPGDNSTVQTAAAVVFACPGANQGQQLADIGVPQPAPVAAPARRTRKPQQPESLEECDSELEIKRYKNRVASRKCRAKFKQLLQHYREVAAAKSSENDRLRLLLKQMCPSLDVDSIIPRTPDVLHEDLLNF
NS3 helicase cf: confirmation of Hepatitis C virus NS3 helicase inhibitors; shares compounds with HCV NS3 hel inh; NS3 helicase DNA unwinding, Cy5 molecular beacon fluorescence; inhibition, % at 10.9 µM; 1,600 compounds, 31% hits; AID 1943;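 active = inhibition above the mean of all tested compounds plus 3 SD, cutoff set per campaign, cut at about 36% in these data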
DNA FID counter: intercalator displacement, NS3 helicase counter-screen. shares compounds with HCV NS3 hel inh. DNA fluorescent intercalator displacement, fluorescence. inhibition, % at 7.9 µM. 1,600 compounds, 4% hits; in the data active = inhibition above about 37%;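 also: 0% = vehicle and 100% = reference compound; higher means more displacement of ethidium bromide from the DNA hairpin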
FID counter DR: DNA intercalator displacement in dose response | IC50, µM | fluorescent intercalator displacement from DNA, fluorescence | AID 2172 | 120 tested, under 10 active | shares compounds with HCV NS3 hel inh; call rule not given here
An asterisk follows results filed as active; · = no result given; + = active, no number.

SMILES | Fh CTSL1 inh | EBNA-1 inh | HCV NS3 hel inh | ZTA counter | NS3 helicase cf | DNA FID counter | others
CCOC(=O)COc1ccc(/C=C2/C(=O)NN(c3ccc(F)cc3)C2=O)cc1OC | 5 | -5 | 36* | 10 | -4 | 11
O=C(O)/C(CC(=O)c1ccc(Cl)cc1)=N/Nc1ccc([N+](=O)[O-])cc1[N+](=O)[O-] | 3 | 2 | 38* | 6 | 52* | 56*
COc1ccc(N=C2NC(=O)/C(=C\C=C\c3ccco3)S2)cc1 | · | · | 46* | · | 36* | 8 | FID counter DR=>79
CCC1=Nc2cc(C(=O)NCc3ccco3)ccc2Sc2ccc(Cl)cc21 | -4 | 1 | 37* | 0 | -2 | -46
Cc1ccc(C(=O)NC(=S)Nc2ccc(-c3ccc(CO)o3)cc2)cc1 | 3 | 12 | 15 | -3 | · | ·
Cn1c2ccccc2c2c(C(=O)N3CCN(C(=O)c4ccco4)CC3)cn(C3CCCCC3)c(=O)c21 | 8 | -20 | 5 | 3 | · | ·
c1ccc(CSc2nnc(-c3ccco3)n2Cc2ccco2)cc1 | -7 | 0 | -6 | 10 | · | ·
O=C(CNCC1CCCO1)Nc1ccccc1-n1cccc1 (centres undefined) | -4 | 9 | -1 | 12 | · | ·
COc1cc(/C=N/NC(N)=S)cc(Br)c1OCc1ccccc1F | 5 | 2 | 0 | -5 | · | ·
CCOC(=O)c1nc(C)n(-c2cc(Cl)cc(Cl)c2)n1 | -2 | 16 | 3 | 8 | · | ·
CCN(Cc1ccccc1)C(=O)/C=C/c1ccccc1[N+](=O)[O-] | · | · | -2 | · | · | ·
CCN1CCN(S(=O)(=O)c2ccc(Cl)c(C(=O)Nc3cc(Cl)ccc3N3CCOCC3)c2)CC1 | -2 | 13 | -69 | 7 | · | ·
CCOC(=O)c1c(N2C(=O)Nc3ccccc3N2O)sc2c1CCCCC2 | -2 | 4 | 47* | -3 | 75* | -13
CC(=O)C1=C(C)NC(SCSc2ccccc2)=C(C#N)C1c1cccnc1 (centres undefined) | 3 | -8 | -5 | -12 | · | ·
Nc1c(C(=O)Nc2ccc(F)cc2)sc2nc(-c3ccco3)ccc12 | 3 | 5 | 41* | 19 | -6 | 10
NS(=O)(=O)c1ccc(NC(=O)CSc2nc3ccccc3[nH]2)cc1 | -2 | -1 | 1 | 10 | · | ·
COc1ccc(N(C(=O)c2cnsn2)C(C(=O)NC2CCCCC2)c2ccncc2)cc1 (centres undefined) | -4 | 4 | 12 | -9 | · | ·
COc1ccc(Nc2ccc(S(=O)(=O)N3CCCCC3)cc2[N+](=O)[O-])cc1OC | 1 | -4 | 4 | -8 | · | ·
Cn1nnnc1SCc1nc2scc(-c3ccc(Cl)cc3)c2c(=O)[nH]1 | 0 | -2 | 42* | -8 | -17 | 1
C#CCOc1ccc(/C=C2/C(=O)N(c3cccc(C(=O)O)c3)N=C2C)cc1OC | -4 | -1 | 40* | 0 | 8 | 12
COc1ccc(NC(=O)c2ccccc2-c2ccc(C(F)(F)F)cc2)cc1S(=O)(=O)N1CCOCC1 | 4 | -5 | 2 | -5 | · | ·
Cc1cc(C)n2nc(SCC(=O)Nc3ccc(F)cc3)nc2n1 | 0 | -1 | 51* | -1 | -12 | 3
CN(CC(=O)Nc1sc2c(c1C#N)CCCCC2)Cc1nc2ccccc2c(=O)[nH]1 | 0 | -10 | 4 | -7 | · | ·
CCN1CCN(CC(=O)c2c[nH]c3ccccc23)CC1 | -7 | 3 | 1 | 12 | · | ·
O=C(COC(=O)c1cc(-c2ccco2)nc2ccccc12)NCc1ccc2c(c1)OCO2 | 0 | 4 | 41* | 6 | 86* | 54*
SMILES | Fh CTSL1 inh | EBNA-1 inh | HCV NS3 hel inh | ZTA counter | NS3 helicase cf | DNA FID counter | others
CCc1cc2c(=O)n(Cc3ccco3)c(SCC(=O)N3CCCc4ccccc43)nc2s1 | 0 | 7 | 43* | 3 | 25 | -16
C=CCN1C(=O)/C(=c2\sc3nc(=O)c(Cc4ccc(OC)c(OC)c4)nn3c2=O)c2ccccc21 | -4 | -2 | 46* | -7 | -2 | -4
COc1ccc(CCNC(=S)N2CCN(S(=O)(=O)c3cccc(F)c3)CC2)cc1 | 0 | 6 | · | -9 | · | ·
CCOc1cc(C2Nc3ccccc3NC3=C2C(=O)CC(C)(C)C3)ccc1O (centres undefined) | 3 | 8 | -1 | -11 | · | ·
COc1ccc(NS(=O)(=O)c2cccc(C(=O)NNC(=O)NCCCl)c2)cc1 | -4 | -1 | 69* | -18 | -14 | -6
CCOC(=O)c1ccc2c(c1)C1C=CCC1C(C(=O)OCC)N2 (centres undefined) | -1 | -7 | 51* | -2 | 14 | 7
O=C(NCCNc1ccc(Cl)cc1[N+](=O)[O-])c1ccccc1F | 0 | -20 | 41* | -13 | 1 | 14

Screening data as filed in PubChem.
